# Measurements from different studies.
# Compare with care: the assays were run in different laboratories.
# Read-out: cell growth or viability
SMILES,cell line,test,setting,IC50 [µM]
Cc1c(-c2ccc(N3CCc4cccc(C(=O)Nc5nc6ccccc6s5)c4C3)nc2C(=O)O)cnn1CC12CC3CC(C1)CC(C(=O)NCCOCCOCCOCCNc1cccc4c1C(=O)N(C1CCC(=O)NC1=O)C4=O)(C3)C2 (centres unmarked),MOLT-4,MTS,48 h,0.0846
NS(=O)(=O)c1ccc(-n2nc(C(=O)NN=Cc3ccc(O)cc3)cc2-c2ccccc2)cc1,PaCa-2,fluorescence,48 h,8.53
COc1cccc2c1C(=O)c1c(O)c3c(c(O)c1C2=O)C[C@@](O)(C(=O)CO)C[C@@H]3O[C@H]1C[C@H](N)[C@H](O)[C@H](C)O1,Jurkat,,96 h,0.0339
COc1cc2[nH]cc(C(=O)C(C#N)=Cc3cn(C)c4ccccc34)c2cc1OC,MIA PaCa-2,MTT,48 h,15.6
NS(=O)(=O)c1ccc(-n2nc(C(=O)NN3C(=O)c4ccccc4C3=O)cc2-c2ccccc2)cc1,PaCa-2,fluorescence,48 h,35.4
Cc1ncsc1-c1ccc([C@H](C)NC(=O)[C@@H]2C[C@@H](O)CN2C(=O)[C@@H](NC(=O)CCCCCCCCS(=O)(=O)NC(=O)c2nc(N3CCc4cccc(C(=O)Nc5nc6ccccc6s5)c4C3)ccc2-c2cnn(CC34CC5CC(CC(C5)C3)C4)c2C)C(C)(C)C)cc1,MOLT-4,MTS,48 h,0.0094
N#Cc1ccc(-c2cc(COc3cc(C(F)(F)F)nc4ccccc34)on2)cc1,LN-229,MTS,72 h,23.9
CN(C)c1ccc(Nc2nc(-c3ccncc3)nc3c2CC(N)CC3)cc1 (centres unmarked),DU-145,MTT,,11.5
Nc1ccccc1NC(=O)c1ccc(Cn2cnc3c(Nc4ccc(Cl)cc4)ncnc32)cc1,Jurkat,MTT,72 h,13.5
Cc1c(-c2ccc(N3CCc4cccc(C(=O)Nc5nc6ccccc6s5)c4C3)nc2C(=O)O)cnn1CC12CC3CC(C1)CC(C(=O)NCCOCCNc1cccc4c1C(=O)N(C1CCC(=O)NC1=O)C4=O)(C3)C2 (centres unmarked),MOLT-4,MTS,48 h,0.0516
O=C(CSc1nc2ccccc2s1)N/N=C/c1ccc(OCC(=O)Nc2cccc([N+](=O)[O-])c2)cc1,LN-229,MTS,72 h,24.2
COc1ccc2[nH]cc(C(=O)C(C#N)=Cc3cn(C)c4ccccc34)c2c1,MIA PaCa-2,MTT,48 h,4.5
O=C(CSc1nc2ccccc2s1)N/N=C/c1ccc(OCC(=O)Nc2ccc([N+](=O)[O-])cc2)cc1,LN-229,MTS,72 h,4.39
COc1ccc2c(C(=O)C(C#N)=Cc3cn(Cc4ccc(Cl)cc4)c4ccccc34)c[nH]c2c1,MIA PaCa-2,MTT,48 h,7.9
Cc1c(-c2ccc(N3CCc4cccc(C(=O)Nc5nc6ccccc6s5)c4C3)nc2C(=O)O)cnn1CC12CC3CC(CC(C3)C1)C2,MOLT-4,MTS,48 h,0.0021
Nc1nnc(-c2ccccc2O)cc1N1CC2CCC(C1)N2c1ccnc(F)c1,LNCaP,ATP luminescence,7 days,> 1
Nc1ccccc1NC(=O)c1ccc(Cn2cnc3c(Nc4ccc(Br)cc4F)ncnc32)cc1,Jurkat,MTT,72 h,4.73
Cc1ncsc1-c1ccc([C@H](C)NC(=O)[C@@H]2C[C@@H](O)CN2C(=O)[C@@H](NC(=O)CCCCCCCS(=O)(=O)NC(=O)c2nc(N3CCc4cccc(C(=O)Nc5nc6ccccc6s5)c4C3)ccc2-c2cc(C#N)n(CC34CC5CC(CC(C5)C3)C4)c2C)C(C)(C)C)cc1,MOLT-4,MTS,48 h,0.0202
Nc1cccc2c1C(=O)N(C1CCC(=O)NC1=O)C2=O (centres unmarked),SU-DHL-2,CCK-8,7 days,1.5
N#Cc1ccc(-c2cc(COc3cc(=O)oc4ccccc34)on2)cc1,LN-229,MTS,72 h,> 100
Cc1ncsc1-c1ccc([C@H](CC(=O)NCCNC(=O)c2nc(N3CCc4cccc(C(=O)Nc5nc6ccccc6s5)c4C3)ccc2-c2cnn(CC34CC5CC(CC(C5)C3)C4)c2C)NC(=O)[C@@H]2C[C@@H](O)CN2C(=O)[C@@H](NC(=O)C2(C#N)CC2)C(C)(C)C)cc1,MOLT-4,MTS,48 h,0.0235
COC(=O)c1cc(C(C)=NNc2nc(-c3cccc4cc[nH]c34)cs2)ccc1O,T47D,MTT,96 h,20.8
FC(F)(F)c1cc(OCc2cc(-c3ccc(Cl)cc3Cl)no2)c2ccccc2n1,LN-229,MTS,72 h,> 100
COc1ccc(Nc2ncnc3c2ncn3Cc2ccc(C(=O)Nc3ccccc3N)cc2)cc1,Jurkat,MTT,72 h,9.74
Cc1c(-c2ccc(N3CCc4cccc(C(=O)Nc5nc6ccccc6s5)c4C3)nc2C(=O)O)cnn1CC12CC3CC(C1)CC(C(=O)NCCCCCCCCNc1cccc4c1C(=O)N(C1CCC(=O)NC1=O)C4=O)(C3)C2 (centres unmarked),MOLT-4,MTS,48 h,0.0041
CCn1cc(C=C(C#N)C(=O)c2c[nH]c3cc(OC)ccc23)c2ccccc21,MIA PaCa-2,MTT,48 h,> 40
NS(=O)(=O)c1ccc(-n2nc(C(=O)NN=Cc3ccccc3O)cc2-c2ccccc2)cc1,PaCa-2,fluorescence,48 h,10.9
c1ccc(-c2cc(CNc3cccc4cccnc34)on2)cc1,LN-229,MTS,72 h,33.7
Cc1ncsc1-c1ccc([C@H](CC(=O)NCCCNC(=O)c2nc(N3CCc4cccc(C(=O)Nc5nc6ccccc6s5)c4C3)ccc2-c2cnn(CC34CC5CC(CC(C5)C3)C4)c2C)NC(=O)[C@@H]2C[C@@H](O)CN2C(=O)[C@@H](NC(=O)C2(C#N)CC2)C(C)(C)C)cc1,MOLT-4,MTS,48 h,0.111
